Data reported in ChEMBL document CHEMBL1133253, “Improved antibacterial activities of coumarin antibiotics bearing 5',5'-dialkylnoviose: biological activity of RU79115” (Bioorg Med Chem Lett, 2000).
In brackets after ≈: the same amount, converted by molar mass.

Experiments:
Enterococcus faecium [1] = experiment: Minimum inhibitory concentration of the orally administered compound evaluated against vancomycin resistant Enterococci faecium D3HM3 strain in mice; assay type: functional
[2] = Minimum inhibitory concentration of the orally administered compound evaluated against […] PW3 strain in mice; assay type: functional
Mus musculus [3] = experiment: Protective dose of orally administered compound against intraperitoneally-induced septicaemia model (Staphylococcus aureus HT18) in murine; assay type: functional; details: po, read-out: PD50
Outline: (§1)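 PD50 was measured in a murine septicaemia model, with infection induced intraperitoneally with the named Gram-positive strain. Test compound was given orally and the PD50 was calculated by the probit method.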

Mus musculus [4] = experiment: Protective dose of orally administered compound against intraperitoneally-induced septicaemia model (Enterococci faecalis D2HT6 strain) in murine; assay type: functional; details: po, read-out: PD50; outline: as §1
Streptococcus sp. [5] = experiment: In vitro anti-streptococcal activity against Streptococci species [38]* expressed as geometric mean; assay type: functional
Staphylococcus sp. [6] = experiment: Minimum inhibitory concentration evaluated against Staphylococcus species resistant to oxacillin and ofloxacin [47]*; assay type: functional
Outline: (§2)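 Two-fold agar dilution MIC, in µg/mL, against Staphylococcus panels grouped by resistance phenotype (oxacillin and/or ofloxacin resistant). Per-panel values are reported as the geometric mean and MIC90 across strains; the strain count per panel is given in brackets.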

Streptococcus sp. [7] = experiment: Minimum inhibitory concentration evaluated against Streptococci species (viridans) [25]*; assay type: functional
Enterococcus [8] = experiment: Minimum inhibitory concentration evaluated against enterococci species resistant to vancomycin and teicoplanin [17]*; assay type: functional
Staphylococcus sp. [9] = experiment: Minimum inhibitory concentration evaluated against Staphylococcus species resistant to ofloxacin [59]*; assay type: functional; outline: as §2
Enterococcus faecalis = experiment: Minimum inhibitory concentration of the orally administered compound evaluated against Enterococci faecalis D2HT6 strain in mice; assay type: functional
Staphylococcus aureus [10] = experiment: IC50 was determined for gyrase B of Staphylococcus aureus against novobiocin (0.5 mg/mL) as reference; IC50nov/IC50comp
Mus musculus [11] = experiment: Protective dose of orally administered compound against intraperitoneally-induced septicaemia model (Streptococcus agalactiae B1HT3 strain) in murine; details: po, read-out: PD50
pneumococci = experiment: In vitro anti-streptococcal activity against pneumococci resistant to penicillin [29]* expressed as geometric mean; assay type: functional
Mus musculus [12] = experiment: Protective dose of orally administered compound against intraperitoneally-induced septicaemia model (Staphylococcus aureus GR56 strain resistant to oxacillin) in murine; assay type: functional; details: po, read-out: PD50; outline: as §1
Streptococcus sp. [13] = experiment: Minimum inhibitory concentration evaluated against Streptococci species [38]*; assay type: functional
Mus musculus [14] = experiment: Protective dose of orally administered compound against intraperitoneally-induced septicaemia model (vancomycin resistant Enterococci faecium D3HT12 strain ) in murine; assay type: functional; details: po, read-out: PD50
Outline: (§3)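 Mice infected intraperitoneally to induce septicaemia, then given the compound by mouth. PD50 was calculated by the probit method.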

Staphylococcus aureus [15] = experiment: Tested for in vitro antibacterial activity against Staphylococcus aureus 011 HT3 phenotype; assay type: functional
Staphylococcus sp. [16] = experiment: In vitro anti-staphylococcal activity against Staphylococcus species resistant to ofloxacin [59]* expressed as geometric mean; assay type: functional; outline: as §2
Staphylococcus aureus [17] = experiment: Minimum inhibitory concentration of the orally administered compound evaluated against Staphylococcus aureus HT-18 strain in mice; assay type: functional
Staphylococcus sp. [18] = experiment: In vitro anti-staphylococcal activity against Staphylococcus species resistant to oxacillin and ofloxacin[47]* expressed as geometric mean; assay type: functional; outline: as §2
[19] = Tested for Cmax value at the dose of 10 mg/kg when administered perorally in mouse; assay type: ADME, organism-based; parameters: dose 10 mg/kg, route oral; details: in vivo, po
Outline: (§4)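 Mouse pharmacokinetics used 10 mg/kg given IV and PO. Tmax and Cmax (µg/ml) come from oral dosing, half-life is in hours, and oral bioavailability is F%.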

[20] = Tested for bioavailability of the compound; assay type: ADME, organism-based; details: mouse, in vivo; outline: as §4
Streptococcus pyogenes [21] = experiment: Tested for in vitro antibacterial activity against Streptococcus pyogenes O2A1UC1 phenotype; assay type: functional
Mus musculus [22] = experiment: Protective dose of orally administered compound against intraperitoneally-induced septicaemia model (Staphylococcus aureus GO3 strain) in murine; assay type: functional; details: po, read-out: PD50; outline: as §1
Staphylococcus aureus [23] = experiment: Minimum inhibitory concentration of the orally administered compound evaluated against Staphylococcus aureus GR56 strain resistant to oxacillin in mice; assay type: functional
Enterococcus faecium [24] = experiment: Minimum inhibitory concentration of the orally administered compound evaluated against Enterococci faecium D3HT7 strain in mice; assay type: functional
Enterococcus faecium [25] = experiment: Minimum inhibitory concentration of the orally administered compound evaluated against vancomycin resistant Enterococci faecium D3HT12 strain in mice; assay type: functional
Mus musculus [26] = experiment: Protective dose of orally administered compound against intraperitoneally-induced septicaemia model (Enterococci faecium D3HT7 strain ) in murine; assay type: functional; details: po, read-out: PD50; outline: as §1
Staphylococcus aureus [27] = experiment: Tested for in vitro antibacterial activity against Staphylococcus aureus 011 HT1 novobiocin resistance phenotype; assay type: functional
Mus musculus [28] = experiment: Protective dose of orally administered compound against intraperitoneally-induced septicaemia model (vancomycin resistant Enterococci faecium D3AP9 strain ) in murine; assay type: functional; details: po, read-out: PD50; outline: as §1
Staphylococcus sp. [29] = experiment: In vitro anti-staphylococcal activity against Staphylococcus species [91]* expressed as geometric mean; assay type: functional
Outline: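 Two-fold agar-dilution MICs (µg/mL) were run on a panel of staphylococcal isolates and summarised as the geometric mean across strains.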

Staphylococcus aureus [30] = experiment: Minimum inhibitory concentration of the orally administered compound evaluated against Staphylococcus aureus GO3 strain in mice; assay type: functional
Enterococcus faecium [31] = experiment: Minimum inhibitory concentration of the orally administered compound evaluated against vancomycin resistant Enterococci faecium D3HM4 strain in mice; assay type: functional
Enterococcus [32] = experiment: Minimum inhibitory concentration evaluated against enterococci species susceptible to vancomycin [26]*; assay type: functional
Enterococcus faecium [33] = experiment: Tested for in vitro antibacterial activity against Enterococcus faecium 02D31P2 vancomycin teicoplanin erythromycin resistance phenotype; assay type: functional
Mus musculus [34] = experiment: Protective dose of orally administered compound against intraperitoneally-induced septicaemia model (Streptococcus pneumoniae PW3 strain) in murine; details: po, read-out: PD50
Staphylococcus aureus [35] = experiment: Minimum inhibitory concentration of the orally administered compound evaluated against Staphylococcus aureus HT-17 strain in mice; assay type: functional
Streptococcus sp. [36] = experiment: In vitro anti-streptococcal activity against Streptococci species (viridans) [25]* expressed as geometric mean; assay type: functional
Mus musculus [37] = experiment: Protective dose of orally administered compound against intraperitoneally-induced septicaemia model (Streptococcus pyogenes A1UC1 strain) in murine; details: po, read-out: PD50
Enterococcus [38] = experiment: Minimum inhibitory concentration evaluated against enterococci species resistant to vancomycin [65]*; assay type: functional
[39] = Tested for half life at the dose of 10 mg/kg when administered intravenously; assay type: ADME, organism-based; parameters: dose 10 mg/kg, route intravenous; details: mouse, in vivo, iv; outline: as §4
[40] = Minimum inhibitory concentration evaluated against pneumococci resistant to penicillin [29]*; assay type: functional
Staphylococcus sp. [41] = experiment: Minimum inhibitory concentration evaluated against Staphylococcus species [91]*; assay type: functional; outline: as §2
Mus musculus [42] = experiment: Protective dose of orally administered compound against intraperitoneally-induced septicaemia model (vancomycin resistant Enterococci faecium D3HM4 strain ) in murine; assay type: functional; details: po, read-out: PD50; outline: as §3
Streptococcus pyogenes [43] = experiment: Minimum inhibitory concentration of the orally administered compound evaluated against Streptococcus pyogenes A1UC1 strain in mice
[44] = Tested for Tmax value at the dose of 10 mg/kg when administered perorally in mouse; assay type: ADME, organism-based; parameters: dose 10 mg/kg, route oral; details: in vivo, po; outline: as §4
Staphylococcus sp. [45] = experiment: In vitro anti-staphylococcal activity against Staphylococcus species resistant to oxacillin [66]* expressed as geometric mean; assay type: functional; outline: as §2
[46] = test system: Staphylococcus epidermidis; experiment: Tested for in vitro antibacterial activity against Staphylococcus epidermidis 012GO42 oxacillin resistance phenotype; assay type: functional
Enterococcus [47] = experiment: In vitro anti-enterococcal activity against enterococci species susceptible to vancomycin [26]* expressed as geometric mean; assay type: functional
Mus musculus [48] = experiment: Protective dose of orally administered compound against intraperitoneally-induced septicaemia model (vancomycin resistant Enterococci faecium D3HM3 strain ) in murine; assay type: functional; details: po, read-out: PD50; outline: as §1
Enterococcus [49] = experiment: In vitro anti-enterococcal activity against enterococci species resistant to vancomycin and teicoplanin [17]* expressed as geometric mean; assay type: functional
Mus musculus [50] = experiment: Protective dose of orally administered compound against intraperitoneally-induced septicaemia model (Staphylococcus aureus HT-17 strain) in murine; assay type: functional; details: po, read-out: PD50; outline: as §1
Enterococcus faecium [51] = experiment: Minimum inhibitory concentration of the orally administered compound evaluated against vancomycin resistant Enterococci faecium D3AP9 strain in mice; assay type: functional
Staphylococcus sp. [52] = experiment: Minimum inhibitory concentration evaluated against Staphylococcus species resistant to oxacillin [66]*; assay type: functional; outline: as §2

C#CCONC(=O)O[C@H]1[C@@H](O)[C@H](Oc2ccc3c(=O)c(/C(C)=N/OC)c(O)oc3c2C)OC2(CCCC2)[C@@H]1OC
MIC (Enterococcus faecium [1]): 0.08 µg/mL (≈ 0.143 µM)
MIC [2]: 1.2 µg/mL (≈ 2.14 µM)
ED50 (Mus musculus [3]): 5.6 mg/kg
ED50 (Mus musculus [4]): 10 mg/kg
GM (Streptococcus sp. [5]): 0.47
MIC90 (Staphylococcus sp. [6]): 0.15 µg/mL (≈ 0.268 µM)
MIC90 (Streptococcus sp. [7]): 1.2 µg/mL (≈ 2.14 µM)
MIC90 (Enterococcus [8]): 0.3 µg/mL (≈ 0.535 µM)
MIC90 (Staphylococcus sp. [9]): 0.15 µg/mL (≈ 0.268 µM)
MIC (Enterococcus faecalis): 0.3 µg/mL (≈ 0.535 µM)
Ratio (Staphylococcus aureus [10]): 2.6
ED50 (Mus musculus [11]): 27.7 mg/kg
GM (pneumococci): 0.12
ED50 (Mus musculus [12]): 1 mg/kg
MIC90 (Streptococcus sp. [13]): 1.2 µg/mL (≈ 2.14 µM)
ED50 (Mus musculus [14]): 40 mg/kg
MIC (Staphylococcus aureus [15]): < 0.04 µg/mL
GM (Staphylococcus sp. [16]): 0.082
MIC (Staphylococcus aureus [17]): < 0.04 µg/mL
GM (Staphylococcus sp. [18]): 0.081
Cmax [19]: 5400 ng/mL
bioavailability [20]: 62%
MIC (Streptococcus pyogenes [21]): 0.15 µg/mL (≈ 0.268 µM)
ED50 (Mus musculus [22]): 7.1 mg/kg
MIC (Staphylococcus aureus [23]): 0.08 µg/mL (≈ 0.143 µM)
MIC (Enterococcus faecium [24]): 0.15 µg/mL (≈ 0.268 µM)
MIC (Enterococcus faecium [25]): 0.15 µg/mL (≈ 0.268 µM)
ED50 (Mus musculus [26]): 112 mg/kg
MIC (Staphylococcus aureus [27]): 1.2 µg/mL (≈ 2.14 µM)
ED50 (Mus musculus [28]): 44 mg/kg
GM (Staphylococcus sp. [29]): 0.099
MIC (Staphylococcus aureus [30]): 0.3 µg/mL (≈ 0.535 µM)
MIC (Enterococcus faecium [31]): 0.6 µg/mL (≈ 1.07 µM)
MIC90 (Enterococcus [32]): 1.2 µg/mL (≈ 2.14 µM)
MIC (Enterococcus faecium [33]): 0.15 µg/mL (≈ 0.268 µM)
ED50 (Mus musculus [34]): 8.5 mg/kg
MIC (Staphylococcus aureus [35]): 0.15 µg/mL (≈ 0.268 µM)
GM (Streptococcus sp. [36]): 0.59
ED50 (Mus musculus [37]): 37.6 mg/kg
MIC90 (Enterococcus [38]): 0.6 µg/mL (≈ 1.07 µM)
half-life [39]: 2.5 h
MIC90 [40]: 0.3 µg/mL (≈ 0.535 µM)
MIC90 (Staphylococcus sp. [41]): 0.15 µg/mL (≈ 0.268 µM)
ED50 (Mus musculus [42]): 77 mg/kg
MIC (Streptococcus pyogenes [43]): 0.15 µg/mL (≈ 0.268 µM)
Tmax [44]: 0.5 h
GM (Staphylococcus sp. [45]): 0.097
MIC [46]: < 0.04 µg/mL
GM (Enterococcus [47]): 0.26
ED50 (Mus musculus [48]): 32 mg/kg
GM (Enterococcus [49]): 0.16
ED50 (Mus musculus [50]): 2.8 mg/kg
MIC (Enterococcus faecium [51]): 0.6 µg/mL (≈ 1.07 µM)
MIC90 (Staphylococcus sp. [52]): 0.15 µg/mL (≈ 0.268 µM)
